ChEMBL document CHEMBL2412964, “Discovery of novel tetrahydro-pyrazolo [4,3-c] pyridines for the treatment of neuropathic pain: synthesis and neuropharmacology” (Eur J Med Chem, 2013)

Key:
[1] = test system: Rattus norvegicus; assay: Antinociceptive activity in Wistar rat chronic constriction injury model assessed as reversal of cold allodynia at 100 mg/kg, ip after 60 mins (reference value: 6.3 +/- 1.9%); format: functional; details: route intraperitoneal
[2] = test system: Rattus norvegicus; assay: Antinociceptive activity in Wistar rat partial sciatic nerve ligation model assessed as reversal of cold allodynia at 100 mg/kg, ip after 120 mins (reference value: 1.5 +/- 0.5%); format: functional; details: route intraperitoneal
[3] = test system: Rattus norvegicus; assay: Antinociceptive activity in Wistar rat partial sciatic nerve ligation model assessed as reversal of mechanical allodynia at 100 mg/kg, ip after 120 mins (reference value: 2.9 +/- 0.3%); format: functional; details: route intraperitoneal
[4] = test system: Rattus norvegicus; assay: Antinociceptive activity in Wistar rat chronic constriction injury model assessed as reversal of tactile allodynia at 100 mg/kg, ip after 120 mins (reference value: 4.1 +/- 2.1%); format: functional; details: route intraperitoneal
[5] = test system: Rattus norvegicus; assay: Antinociceptive activity in Wistar rat partial sciatic nerve ligation model assessed as reversal of spontaneous pain response at 100 mg/kg, ip after 120 mins (reference value: 1.2 +/- 0.1%); format: functional; details: route intraperitoneal
[6] = test system: Rattus norvegicus; assay: Antinociceptive activity in Wistar rat chronic constriction injury model assessed as reversal of tactile allodynia at 100 mg/kg, ip after 30 mins (reference value: 3.4 +/- 0.8%); format: functional; details: route intraperitoneal
[7] = test system: Rattus norvegicus; assay: Antinociceptive activity in Wistar rat chronic constriction injury model assessed as reversal of cold allodynia at 100 mg/kg, ip after 120 mins (reference value: 5.4 +/- 1.9%); format: functional; details: route intraperitoneal
[8] = test system: Rattus norvegicus; assay: Antinociceptive activity in Wistar rat chronic constriction injury model assessed as reversal of cold allodynia at 100 mg/kg, ip after 30 mins (reference value: 0.6 +/- 2.7%); format: functional; details: route intraperitoneal
[9] = test system: Rattus norvegicus; assay: Antinociceptive activity in Wistar rat chronic constriction injury model assessed as reversal of mechanical allodynia at 100 mg/kg, ip after 120 mins (reference value: 5.3 +/- 0.5%); format: functional; details: route intraperitoneal
[10] = test system: Rattus norvegicus; assay: Antinociceptive activity in Wistar rat chronic constriction injury model assessed as reversal of spontaneous pain response at 100 mg/kg, ip after 60 mins (reference value: 4.6 +/- 0.6%); format: functional; details: route intraperitoneal
[11] = test system: Rattus norvegicus; assay: Antinociceptive activity in Wistar rat partial sciatic nerve ligation model assessed as reversal of mechanical allodynia at 100 mg/kg, ip after 30 mins (reference value: 2.9 +/- 0.3%); format: functional; details: route intraperitoneal
[12] = test system: Rattus norvegicus; assay: Antinociceptive activity in Wistar rat chronic constriction injury model assessed as reversal of mechanical allodynia at 100 mg/kg, ip after 30 mins (reference value: 4.7 +/- 2.1%); format: functional; details: route intraperitoneal
[13] = test system: Mus musculus; assay: Antinociceptive activity in Swiss albino mouse assessed as inhibition of formalin-induced flinching at 100 mg/kg administered 30 mins prior to test measured for 10 to 30 mins relative to control; format: functional
[14] = test system: Rattus norvegicus; assay: Antinociceptive activity in Wistar rat partial sciatic nerve ligation model assessed as reversal of cold allodynia at 100 mg/kg, ip after 60 mins (reference value: 2.5 +/- 0.3%); format: functional; details: route intraperitoneal
[15] = test system: Mus musculus; assay: Antinociceptive activity in Swiss albino mouse assessed as inhibition of formalin-induced flinching at 100 mg/kg administered 30 mins prior to test measured up to 5 mins relative to control; format: functional
[16] = test system: Rattus norvegicus; assay: Antinociceptive activity in Wistar rat chronic constriction injury model assessed as reversal of spontaneous pain response at 100 mg/kg, ip after 120 mins (reference value: 4.5 +/- 0.2%); format: functional; details: route intraperitoneal
[17] = test system: Mus musculus; assay: Antinociceptive activity in Swiss albino mouse assessed as inhibition of acetic acid-induced writhing at 100 mg/kg administered 30 mins prior to acetic acid-challenge measured for 30 mins relative to control; format: functional
How it was run: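 Swiss albino mice (20–25 g, either sex); writhing induced by i.p. 0.1 mL of 2.0% v/v acetic acid given half an hour after test compound dosing.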

[18] = test system: Rattus norvegicus; assay: Antinociceptive activity in Wistar rat partial sciatic nerve ligation model assessed as reversal of cold allodynia at 100 mg/kg, ip after 30 mins (reference value: 4.1 +/- 1.0%); format: functional; details: route intraperitoneal
[19] = test system: Rattus norvegicus; assay: Antinociceptive activity in Wistar rat partial sciatic nerve ligation model assessed as reversal of tactile allodynia at 100 mg/kg, ip after 60 mins (reference value: 12.5 +/- 1.2%); format: functional; details: route intraperitoneal
[20] = organism: Mus musculus; assay: Neurotoxicity in Swiss albino mouse assessed as minimal motor impairment after 0.5 hrs by rotarod test; format: toxicity, organism-based; details: in vivo
How it was run: (§1)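 Mice, either sex, 20-25 g, dosed at 30, 100 and 300 mg/kg. Minimal motor impairment was scored on the rotarod at 0.5 and 4.0 h. Value reported is the minimum dose showing the effect in half or more of three mice per group.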

[21] = test system: Rattus norvegicus; assay: Antinociceptive activity in Wistar rat partial sciatic nerve ligation model assessed as reversal of spontaneous pain response at 100 mg/kg, ip after 30 mins (reference value: 3.2 +/- 0.3%); format: functional; details: route intraperitoneal
[22] = test system: Rattus norvegicus; assay: Antinociceptive activity in Wistar rat partial sciatic nerve ligation model assessed as reversal of spontaneous pain response at 100 mg/kg, ip after 60 mins (reference value: 2.9 +/- 0.3%); format: functional; details: route intraperitoneal
[23] = test system: Rattus norvegicus; assay: Antinociceptive activity in Wistar rat chronic constriction injury model assessed as reversal of mechanical allodynia at 100 mg/kg, ip after 60 mins (reference value: 4.9 +/- 1.0%); format: functional; details: route intraperitoneal
[24] = test system: Rattus norvegicus; assay: Antinociceptive activity in Wistar rat partial sciatic nerve ligation model assessed as reversal of tactile allodynia at 100 mg/kg, ip after 120 mins relative to control; format: functional; details: route intraperitoneal
[25] = organism: Mus musculus; assay: Neurotoxicity in Swiss albino mouse assessed as minimal motor impairment after 4 hrs by rotarod test; format: toxicity, organism-based; details: in vivo; how it was run: as §1
[26] = test system: Rattus norvegicus; assay: Antinociceptive activity in Wistar rat partial sciatic nerve ligation model assessed as reversal of mechanical allodynia at 100 mg/kg, ip after 60 mins (reference value: 2.8 +/- 0.3%); format: functional; details: route intraperitoneal
[27] = test system: Rattus norvegicus; assay: Antinociceptive activity in Wistar rat chronic constriction injury model assessed as reversal of tactile allodynia at 100 mg/kg, ip after 60 mins (reference value: 1.3 +/- 0.3%); format: functional; details: route intraperitoneal
[28] = test system: Rattus norvegicus; assay: Antinociceptive activity in Wistar rat partial sciatic nerve ligation model assessed as reversal of tactile allodynia at 100 mg/kg, ip after 30 mins (reference value: 7.7 +/- 0.7%); format: functional; details: route intraperitoneal
[29] = test system: Rattus norvegicus; assay: Antinociceptive activity in Wistar rat chronic constriction injury model assessed as reversal of spontaneous pain response at 100 mg/kg, ip after 30 mins (reference value: 8.9 +/- 4.6%); format: functional; details: route intraperitoneal
[30] = test system: Mus musculus; assay: Neurotoxicity in Swiss albino mouse assessed as minimal motor impairment at 300 mg/kg after 0.5 hrs by rotarod test; format: toxicity, organism-based; parameters: dose 300 mg/kg; details: in vivo
How it was run: (§2)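 Swiss albino mice of either sex, 20-25 g, dosed at 30, 100 and 300 mg/kg, three per group. Minimal motor impairment scored by rotarod at 0.5 and 4.0 h after dosing. Reported value is the lowest dose giving impairment in half or more of the mice.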

[31] = test system: Mus musculus; assay: Neurotoxicity in Swiss albino mouse assessed as minimal motor impairment at 300 mg/kg after 4 hrs by rotarod test; format: toxicity, organism-based; parameters: dose 300 mg/kg; details: in vivo; how it was run: as §2

| SMILES | Activity [1] | Activity [2] | Activity [3] | Activity [4] | Activity [5] | Activity [6] | Activity [7] | Activity [8] | Activity [9] | Activity [10] | Activity [11] | Activity [12] | inhibition in vivo at 100 mg/kg [13] | Activity [14] | inhibition in vivo at 100 mg/kg [15] | Activity [16] | inhibition in vivo at 100 mg/kg [17] | Activity [18] | Activity [19] | Activity [21] | further results |
| --- | --- | --- | --- | --- | --- | --- | --- | --- | --- | --- | --- | --- | --- | --- | --- | --- | --- | --- | --- | --- | --- |
| CCN1CCc2c(c(C)nn2C(=O)Nc2cc(C)ccc2C)C1 | 18.7% | 12% | 14.6% | 2.2% | 4.8% | 17.3% | 14.1% | 18.4% | 16.8% | 33.3% | 39.6% | 3.8% | 55.8% | 14.8% | 2.6% | 27.7% | 62.2% | 17.1% | 16% | 7.5% | MLD [20]: 300 mg/kg; Activity [22]: 11.1%; Activity [23]: 20.7%; Activity [24]: 3.5%; MLD [25]: 300 mg/kg; Activity [26]: 20.8%; Activity [27]: 9.9%; Activity [28]: 27.6%; Activity [29]: 23.6% |
| CCN1CCc2c(c(C)nn2C(=O)Nc2ccc(F)cc2F)C1 | 53.1% | 40% | 63.3% | 67% | 14.7% | 39.3% | 40.6% | 72.7% | 63.3% | 63.6% | 62.1% | 62.1% | 14.3% | 35.4% | 7.8% | 72.8% | 76.3% | 58.7% | 41.7% | 59.2% | Activity [30]: Non-toxic; Activity [22]: 28.2%; Activity [23]: 58.9%; Activity [31]: Non-toxic; Activity [24]: 39.2%; Activity [26]: 58.9%; Activity [27]: 69.6%; Activity [28]: 58.3%; Activity [29]: 69.3% |
| CCN1CCc2c(c(C(C)(C)C)nn2C(=O)Nc2cc(C)ccc2C)C1 | 10.1% | 9.5% | 14.3% | 44.7% | 13.6% | 4.5% | 40.5% | 17.9% | 9.1% | 19.8% | 14.3% | 18.2% | 15.7% | 12.7% | 0% | 12.4% | 63.1% | 12% | 16.7% | 4.9% | Activity [30]: Non-toxic; Activity [22]: 14.4%; Activity [23]: 18.2%; Activity [31]: Non-toxic; Activity [24]: 4.5%; Activity [26]: 7.1%; Activity [27]: 9.7%; Activity [28]: 36.4%; Activity [29]: 21.1% |
